According to publication PMC5689159 (Biochemistry and Biophysics Reports, 2016):

Key:
litchi lectin = experiment: tryptophan fluorescence quenching; type: binding, Litchi chinensis; settings: free lectin; 150 mM NaCl, 10 mM CaCl2, pH 7.5, 298 K; n = 0.9
Procedure, shortened: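 Steady-state fluorescence emission spectra of dilute lectin solutions (10−4−10−6 M) recorded at 298 K in 1 cm path-length quartz cells on a fluorescence spectrophotometer. UV–vis absorption spectra were taken under the same conditions.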

[1] = biological target: litchi lectin (Litchi chinensis seed lectin) (Litchi chinensis); experiment: native gel or EMSA

Row | Ka/ (10^4) (M^-1) (litchi lectin) | stoichiometry N [1] | Compound
1 | 4.9 (±0.2)×10^4 |  | OC[C@H]1O[C@H](O[C@H]2[C@H](O)[C@@H](O)C(O)O[C@@H]2CO)[C@H](O)[C@@H](O)[C@@H]1O (some centres unmarked) [maltose]
2 |  | 2 | litchi lectin (Litchi chinensis seed lectin) (natural protein)
